Like-named read-outs stand apart in the source and are kept apart here.
Tests used:
hpol κ^19–526 = target: T1, hpol κ^19–526 (Homo sapiens, UniProt Q9UBT6); assay: polymerase-catalyzed primer extension; type: biochemical; settings: read-out: IC50 for inhibition of DNA polymerase activity; five-minute time point; all four dNTPs 0.25 mM, MgCl2 5 mM; 20 nM enzyme, 200 nM DNA, 37 °C
T1 sequence (Q9UBT6 19-526): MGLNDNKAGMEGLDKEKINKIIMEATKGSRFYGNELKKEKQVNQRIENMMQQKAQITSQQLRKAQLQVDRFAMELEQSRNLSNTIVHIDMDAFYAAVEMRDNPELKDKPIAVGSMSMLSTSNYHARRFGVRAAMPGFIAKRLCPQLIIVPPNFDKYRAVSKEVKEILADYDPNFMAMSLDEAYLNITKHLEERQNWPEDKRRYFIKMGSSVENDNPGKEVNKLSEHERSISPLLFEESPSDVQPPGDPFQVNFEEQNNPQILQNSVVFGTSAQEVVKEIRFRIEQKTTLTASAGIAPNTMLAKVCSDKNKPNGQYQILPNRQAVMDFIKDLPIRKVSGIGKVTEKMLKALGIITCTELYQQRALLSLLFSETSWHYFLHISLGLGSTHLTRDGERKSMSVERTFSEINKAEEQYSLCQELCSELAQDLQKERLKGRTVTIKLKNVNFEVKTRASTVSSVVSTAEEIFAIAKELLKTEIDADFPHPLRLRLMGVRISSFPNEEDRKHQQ

hpol ι^26–446 [1] = target: T2, hpol ι^26–446 (Homo sapiens, UniProt Q9UNA4); type: binding; settings: for Kd: read-out: Kd,DNA (polymerase binding to primer-template DNA)
T2 sequence (Q9UNA4 26-446): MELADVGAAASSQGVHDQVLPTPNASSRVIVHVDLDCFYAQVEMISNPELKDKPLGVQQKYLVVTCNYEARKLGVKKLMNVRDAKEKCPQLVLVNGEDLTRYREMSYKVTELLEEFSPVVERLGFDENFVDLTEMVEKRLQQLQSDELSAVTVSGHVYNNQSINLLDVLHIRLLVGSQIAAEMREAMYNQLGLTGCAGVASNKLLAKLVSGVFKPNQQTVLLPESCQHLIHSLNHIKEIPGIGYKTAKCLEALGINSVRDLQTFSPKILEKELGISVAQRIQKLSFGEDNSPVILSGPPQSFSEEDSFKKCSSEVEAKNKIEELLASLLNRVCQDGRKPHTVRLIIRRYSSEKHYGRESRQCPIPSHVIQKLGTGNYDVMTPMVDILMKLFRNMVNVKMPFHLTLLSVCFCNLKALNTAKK
Outline: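 Recombinant human polymerase (His/GST-tagged, expressed in E. coli BL21(DE3), tags cleaved) titrated into 2 nM FAM-labelled 13/18-mer primer-template at 25 °C. Buffer: 50 mM HEPES pH 7.5, 10 mM KOAc, 10 mM MgCl₂, 0.1 mM ZnCl₂, 0.1 mM EDTA, 10% DMSO, 0.1 mg/mL BSA. MK886 at 0–250 μM, with DMSO as control. Polarization read at ex 485/em 525 nm. Kd fitted with total DNA held constant.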

hpol ι^26–446 [2] = target: T2, hpol ι^26–446; type: biochemical; settings: for kcat: dTTP
Outline: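 Tripartite substrate built by annealing an unlabelled 19-mer primer, a TAMRA-labelled 10-mer reporter and a BHQ2-labelled 29-mer template (1.4:1:1.5); 50 nM substrate used. Enzyme at 5 nM in 50 mM Tris-HCl pH 8.0, 0.01% Tween-20, 2 mM DTT, 40 mM KCl, 0.25 mM MnCl₂, 25 °C. Inhibitor or DMSO present; dTTP 1–200 μM. Fluorescence (ex 525/em 598 nm) read continuously up to 60 min. Linear-phase velocities fitted to a hyperbola.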

IC50 (hpol κ^19–526): 63800 ± 1700 nM | change in the affinity for DNA relative to the DMSO control (hpol ι^26–446 [1]; 10 μM MK886): no observed change | fold increase in the Kd,DNA (hpol ι^26–446 [1]; MK886 at or above 100 μM): > 2 fold | Kd (hpol ι^26–446 [1]; 100 μM MK886): 18.8 ± 2.7 nM | Kd (hpol ι^26–446 [1]; 150 μM MK886): 16.4 ± 2.1 nM | Kd (hpol ι^26–446 [1]; 250 μM MK886): 38.8 ± 17.1 nM | kcat (hpol ι^26–446 [2]; 20 μM MK886, fluorescence-based assay): 0.0733 ± 0.0017 s⁻¹ | Fold decrease in kcat/KM,dNTP (hpol ι^26–446 [2]; 20 μM MK886 vs no inhibitor): 1.6 | kcat (hpol ι^26–446 [2]; 40 μM MK886, fluorescence-based assay): 0.0717 ± 0.0017 s⁻¹ | Fold decrease in kcat/KM,dNTP (hpol ι^26–446 [2]; 40 μM MK886 vs no inhibitor): 2.1 | kcat (hpol ι^26–446 [2]; 60 μM MK886, fluorescence-based assay): 0.0683 ± 0.0033 s⁻¹ | Fold decrease in kcat/KM,dNTP (hpol ι^26–446 [2]; 60 μM MK886 vs no inhibitor): 2.4 | mechanism of inhibition of DNA polymerase activity (hpol ι^26–446 [2]; fluorescence-based assay, diminished kcat and increased KM,dNTP): mixed-type inhibition
Structure (SMILES): CC(C)c1ccc2c(c1)c(SC(C)(C)C)c(CC(C)(C)C(=O)O)n2Cc1ccc(Cl)cc1 [MK886, 3-[1-(4-chlorobenzyl)-3-t-butyl-thio-5-isoproylindol-2-yl]-2,2-dimethylpropanoic acid]
